Experimental findings from ChEMBL document CHEMBL1914459 (Bioorg Med Chem Lett, 2011) are described below.

Calls of active or inactive are those of the source. No cut-off for these calls is given here.

Data set [1] is described as follows: Clearance in Sprague-Dawley rat at 1 mg/kg, iv. As to conditions: in vivo. The format is ADME, organism-based. Set-up: dose 1 mg/kg, route intravenous.
Data set [2] in a line: Inhibition of human recombinant aldose reductase 2 after 15 mins by spectrophotometry analysis.
The nature of data set [3]: Oral bioavailability in Sprague-Dawley rat at 3 mg/kg. In kind it is ADME, organism-based. As to conditions: in vivo.
A short description of data set [4]: Lipophilicity, log D of the compound at pH 7.4. As to conditions: buffer.
For a further data set, the species on record is Homo sapiens. The experiment in a line: Selectivity ratio of IC50 for human recombinant aldose reductase 1 to IC50 for human CRTh2 receptor. In outline:
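Ratio of two IC50s from separate assays. […] ALR1 activity was followed at […] as NADPH oxidation, at 22 °C. All reagents except NADPH were preincubated 15 min before NADPH started the reaction. Initial linear rates were corrected for non-enzymatic NADPH oxidation, and % inhibition was taken against no-compound control.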

Data set [5] concerns the target Aldehyde reductase AKR1A1 (Homo sapiens). Briefly: Inhibition of human recombinant aldose reductase 1 after 15 mins by spectrophotometry analysis.
Data set [6] can be described thus: Volume of distribution at steady state in Sprague-Dawley rat at 1 mg/kg, iv. In kind it is ADME, organism-based. Set-up: dose 1 mg/kg, route intravenous. Particulars: in vivo, read-out: Vdss.
Data set [7] is described as follows: Half life in Sprague-Dawley rat at 1 mg/kg, iv. In kind it is ADME, organism-based. Also on record: dose 1 mg/kg, route intravenous. Particulars: in vivo.
Data set [8] deals with T1, Prostaglandin D2 receptor 2 (Homo sapiens, UniProt Q9Y5Y4).
T1 sequence (Q9Y5Y4 whole entry): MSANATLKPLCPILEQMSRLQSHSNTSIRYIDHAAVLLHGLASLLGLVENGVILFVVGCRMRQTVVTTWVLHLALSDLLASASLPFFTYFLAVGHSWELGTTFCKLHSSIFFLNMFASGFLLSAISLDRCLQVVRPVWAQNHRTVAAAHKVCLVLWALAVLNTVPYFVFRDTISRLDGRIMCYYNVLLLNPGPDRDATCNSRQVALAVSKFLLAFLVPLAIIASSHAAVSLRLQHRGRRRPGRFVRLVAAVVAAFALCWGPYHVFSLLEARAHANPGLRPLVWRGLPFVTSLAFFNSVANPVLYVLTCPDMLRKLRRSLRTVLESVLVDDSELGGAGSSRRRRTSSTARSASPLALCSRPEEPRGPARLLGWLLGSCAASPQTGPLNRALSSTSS
The experiment in a line: Displacement of [3H]PGD2 from human CRTH2 receptor. In outline: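 Radioligand binding with ³H-PGD₂ as the labelled ligand; IC₅₀ reported as mean of n >2 measurements.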

Data set [9] in a line: Intrinsic clearance in rat hepatocytes assessed as per 1 x 10^6 cells.
Data set [10] concerns the target T2, Prostaglandin D2 receptor (Homo sapiens) (UniProt Q13258).
T2 sequence (whole entry): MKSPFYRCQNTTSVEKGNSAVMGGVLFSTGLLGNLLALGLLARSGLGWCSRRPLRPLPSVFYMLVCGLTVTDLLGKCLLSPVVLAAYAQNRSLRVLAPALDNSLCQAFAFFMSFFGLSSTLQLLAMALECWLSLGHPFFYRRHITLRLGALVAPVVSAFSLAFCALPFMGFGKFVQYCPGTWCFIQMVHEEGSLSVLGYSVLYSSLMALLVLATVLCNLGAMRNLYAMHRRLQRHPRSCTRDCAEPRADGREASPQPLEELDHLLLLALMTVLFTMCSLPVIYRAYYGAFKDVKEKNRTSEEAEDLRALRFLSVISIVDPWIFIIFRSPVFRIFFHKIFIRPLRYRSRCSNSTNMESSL
The experiment in a line: Antagonist activity at prostanoid DP1 receptor. In kind it is functional.

Data set [11] addresses T3, Thromboxane A2 receptor (Homo sapiens) (UniProt P21731).
T3 sequence (whole entry): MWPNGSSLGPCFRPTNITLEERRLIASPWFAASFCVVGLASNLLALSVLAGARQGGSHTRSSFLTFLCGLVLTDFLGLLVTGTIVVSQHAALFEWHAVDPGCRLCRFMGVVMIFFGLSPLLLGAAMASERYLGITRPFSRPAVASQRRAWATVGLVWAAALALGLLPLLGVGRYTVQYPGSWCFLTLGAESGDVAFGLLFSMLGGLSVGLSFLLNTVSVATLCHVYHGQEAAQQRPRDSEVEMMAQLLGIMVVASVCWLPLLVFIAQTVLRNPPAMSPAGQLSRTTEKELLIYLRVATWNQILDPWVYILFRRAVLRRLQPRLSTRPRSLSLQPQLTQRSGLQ
The experiment in a line: Antagonist activity at prostanoid TP receptor assessed as inhibition of arachidonic acid-induced platelet aggregation at >/= 1 uM. In kind it is functional.

Data set [12] can be described thus: Oral bioavailability in Sprague-Dawley rat at 4 mg/kg. As to conditions: in vivo. The format is ADME, organism-based.
The target in a further data set is Cytochrome P450 3A4 (Homo sapiens, UniProt P08684). The experiment in a line: Inhibition of CYP3A4. The format is ADME.
The next data set deals with Cytochrome P450 2D6 (Homo sapiens, UniProt P10635). Briefly: Inhibition of CYP2D6. The format is ADME.
Data set [13] deals with Prostaglandin G/H synthase 1 (Homo sapiens) (UniProt P23219). Briefly: Inhibition of COX1 assessed as inhibition of arachidonic acid-induced platelet aggregation at >/= 1 uM.
Data set [14] addresses T1, Prostaglandin D2 receptor 2. Briefly: Antagonist activity against human CRTh2 receptor in human eosinophils assessed as inhibition of DK-PGD2-induced CD11b expression. In kind it is functional.
The target in another data set is Cytochrome P450 2C9 (Homo sapiens, UniProt P11712). The experiment in a line: Inhibition of CYP2C9. In kind it is ADME.
A further data set addresses T4, Cytochrome P450 1A2 (Homo sapiens, UniProt P05177).
T4 sequence (P05177 whole entry): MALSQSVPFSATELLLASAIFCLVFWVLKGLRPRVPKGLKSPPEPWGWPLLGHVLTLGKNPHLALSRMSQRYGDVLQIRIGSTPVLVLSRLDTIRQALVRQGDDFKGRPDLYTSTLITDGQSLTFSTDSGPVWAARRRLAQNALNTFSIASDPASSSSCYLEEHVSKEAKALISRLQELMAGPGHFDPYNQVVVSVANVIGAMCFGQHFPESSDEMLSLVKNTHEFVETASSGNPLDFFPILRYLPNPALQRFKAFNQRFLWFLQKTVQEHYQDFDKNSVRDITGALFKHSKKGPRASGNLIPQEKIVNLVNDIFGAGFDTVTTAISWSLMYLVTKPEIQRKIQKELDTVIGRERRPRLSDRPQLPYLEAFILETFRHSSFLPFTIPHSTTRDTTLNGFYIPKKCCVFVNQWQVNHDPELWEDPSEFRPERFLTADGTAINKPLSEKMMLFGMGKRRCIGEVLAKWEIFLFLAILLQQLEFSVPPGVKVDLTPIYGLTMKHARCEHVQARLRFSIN
The experiment in a line: Inhibition of CYP1A2. The format is ADME.

Data set [15] concerns the target Aldo-keto reductase family 1 member B1 (Rattus norvegicus, UniProt P07943). Briefly: Inhibition of rat aldose reductase.
For data set [16], the target named is T1, Prostaglandin D2 receptor 2. The experiment in a line: Antagonist activity at human CRTh2 receptor expressed in HEK cells assessed as inhibition of PGD2-induced calcium flux. In kind it is functional, cell-based, HEK293.

Chain of Cytochrome P450 3A4 (P08684 whole entry): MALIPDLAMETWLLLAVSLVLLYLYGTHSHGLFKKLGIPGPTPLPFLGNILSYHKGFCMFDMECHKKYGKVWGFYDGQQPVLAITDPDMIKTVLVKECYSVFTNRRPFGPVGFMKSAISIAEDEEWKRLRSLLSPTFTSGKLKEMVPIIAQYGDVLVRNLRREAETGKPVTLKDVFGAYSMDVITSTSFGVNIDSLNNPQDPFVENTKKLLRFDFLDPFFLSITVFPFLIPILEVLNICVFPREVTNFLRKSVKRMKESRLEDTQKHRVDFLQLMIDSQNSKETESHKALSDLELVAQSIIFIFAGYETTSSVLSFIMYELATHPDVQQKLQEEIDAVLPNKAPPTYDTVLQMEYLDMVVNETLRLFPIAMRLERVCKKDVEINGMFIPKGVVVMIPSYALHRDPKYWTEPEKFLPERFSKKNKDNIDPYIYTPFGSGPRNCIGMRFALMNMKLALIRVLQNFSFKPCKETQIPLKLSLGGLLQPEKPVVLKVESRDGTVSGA
Chain of Cytochrome P450 2C9 (P11712 whole entry): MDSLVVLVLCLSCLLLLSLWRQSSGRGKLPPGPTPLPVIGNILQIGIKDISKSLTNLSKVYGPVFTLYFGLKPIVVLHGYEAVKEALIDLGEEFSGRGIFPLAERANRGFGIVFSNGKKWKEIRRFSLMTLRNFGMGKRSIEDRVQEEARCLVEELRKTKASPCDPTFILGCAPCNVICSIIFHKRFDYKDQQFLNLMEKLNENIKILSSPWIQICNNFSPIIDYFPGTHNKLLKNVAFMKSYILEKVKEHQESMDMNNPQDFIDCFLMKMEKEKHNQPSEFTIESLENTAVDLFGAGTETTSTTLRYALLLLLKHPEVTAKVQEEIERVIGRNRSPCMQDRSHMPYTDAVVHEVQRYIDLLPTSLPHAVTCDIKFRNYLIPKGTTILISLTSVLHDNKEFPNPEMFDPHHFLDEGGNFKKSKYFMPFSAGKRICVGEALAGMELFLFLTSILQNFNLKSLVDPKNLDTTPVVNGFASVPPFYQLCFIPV
Chain of Cytochrome P450 2D6 (P10635 whole entry): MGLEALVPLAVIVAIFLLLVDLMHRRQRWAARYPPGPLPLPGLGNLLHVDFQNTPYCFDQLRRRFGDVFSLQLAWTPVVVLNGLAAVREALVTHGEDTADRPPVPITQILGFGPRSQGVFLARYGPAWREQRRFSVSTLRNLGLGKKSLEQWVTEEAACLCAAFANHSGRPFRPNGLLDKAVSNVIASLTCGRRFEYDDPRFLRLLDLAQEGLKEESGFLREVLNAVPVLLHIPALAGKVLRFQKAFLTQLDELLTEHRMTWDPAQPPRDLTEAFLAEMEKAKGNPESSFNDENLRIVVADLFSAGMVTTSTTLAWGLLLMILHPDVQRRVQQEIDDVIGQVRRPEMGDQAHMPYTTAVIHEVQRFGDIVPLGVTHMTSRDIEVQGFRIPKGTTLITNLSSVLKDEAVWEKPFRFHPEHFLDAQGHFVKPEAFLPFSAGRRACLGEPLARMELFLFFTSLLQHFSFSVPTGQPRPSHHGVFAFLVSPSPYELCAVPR
Chain of Prostaglandin G/H synthase 1 (Homo sapiens) (P23219 whole entry): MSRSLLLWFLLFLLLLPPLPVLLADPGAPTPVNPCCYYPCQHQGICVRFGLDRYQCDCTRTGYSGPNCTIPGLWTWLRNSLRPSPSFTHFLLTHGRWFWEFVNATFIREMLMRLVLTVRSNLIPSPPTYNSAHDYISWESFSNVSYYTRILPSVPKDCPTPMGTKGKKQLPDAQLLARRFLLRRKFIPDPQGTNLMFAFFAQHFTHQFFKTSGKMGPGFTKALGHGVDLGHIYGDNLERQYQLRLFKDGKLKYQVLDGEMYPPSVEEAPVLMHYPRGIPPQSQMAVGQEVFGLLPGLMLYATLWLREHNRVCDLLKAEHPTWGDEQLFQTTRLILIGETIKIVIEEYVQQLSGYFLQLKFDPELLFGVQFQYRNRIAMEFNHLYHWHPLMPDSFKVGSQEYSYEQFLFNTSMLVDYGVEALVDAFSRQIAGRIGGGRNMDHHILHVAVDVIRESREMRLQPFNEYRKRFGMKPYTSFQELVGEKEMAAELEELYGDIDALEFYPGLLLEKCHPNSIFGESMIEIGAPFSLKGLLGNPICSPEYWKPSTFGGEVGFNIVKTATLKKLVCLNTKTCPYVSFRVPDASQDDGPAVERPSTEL

For `CC(=O)Nc1cccc2c1c(S(=O)(=O)c1ccc(Cl)cc1)c(C)n2CC(=O)O`, the clearance in data set [1] is 4 mL/min/kg. In addition, the IC50 in data set [2] was 4470 nM; in data set [5], 708 nM; in [8], 7.1 nM. Besides, the bioavailability in data set [3] is below 10%. The logD in [4] amounted to 0.4. The Ratio IC50 in the data set listed under Homo sapiens was determined as 100. Besides, the Vd in data set [6] stood at 0.2 L/kg. The compound further had a half-life in [7] of 0.9 h. Further, the hepatocyte CLint in [9] was below 1 µL/min/1e6 cells.

For the compound `CC(=O)Nc1cccc2c1c(Sc1ccc(Cl)cc1)c(C)n2CC(=O)O` [AZD1981], the outcome in data set [10] was inactive. For the same compound, the inhibition result in [11] and in [13] was “inactive” each time. Also, the clearance in data set [1] turned out to be 4 mL/min/kg. For the same compound, the concentration for half-maximal inhibition (IC50) in data set [2] is 2510 nM; against Cytochrome P450 3A4, above 10000 nM; at Cytochrome P450 2D6, above 10000 nM; in data set [14], 10 nM; on Cytochrome P450 2C9 it was above 10000 nM; in data set [8], 4.3 nM. The 50% inhibitory concentration (IC50) against Cytochrome P450 1A2 is above 10000 nM. In addition, the bioavailability in data set [12] worked out at 63%. The same compound registered a logD in data set [4] of -0.2. Moreover, the Vd in [6] was 0.5 L/kg. The compound also had a half-life in data set [7] of 1.9 h. Besides, the hepatocyte CLint in data set [9] came out at 1 µL/min/1e6 cells.

Take `Cc1ccc2c(c1)c(Sc1ccccc1)c(C)n2CC(=O)O`: the IC50 was 157 nM in data set [15], 20 nM in data set [8] and 25 nM in data set [16].
